Experimental data as given in ChEMBL document CHEMBL1145833, “Studies on the synthesis and biological properties of non-carrier-added [(125)I and (131)I]-labeled arylalkylidenebisphosphonates: potent bone-seekers for diagnosis and therapy of malignant osseous lesions” (J Med Chem, 2003).
Blank lines part the entries; values can stand above or below the compound they belong to.

Columns and labels:
Conditions in all cases: in vivo
Mus musculus [1] = organism: Mus musculus; assay: Distribution of compound in liver tissue of mice after 5 hr injection time was determined; type: ADME, organism-based
How it was run: (§1)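 Healthy athymic nude mice (balb/c nu/nu, 20–25 g, both sexes) received 50–400 KBq radioiodinated bisphosphonate in 100 µL phosphate buffer pH 6–7 by tail-vein injection. Three animals were sacrificed per time point. Tissues were excised, weighed and gamma-counted. Values are % injected dose per gram tissue, mean ± 1 SD, n = 3.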

Mus musculus [2] = organism: Mus musculus; assay: Distribution of compound in lungs tissue of mice after 0.5 h injection time was determined; type: ADME, organism-based, Lung; how it was run: as §1
Mus musculus [3] = organism: Mus musculus; assay: Distribution of compound in lungs tissue of mice after 2 hr injection time was determined; type: ADME, organism-based, Lung; how it was run: as §1
Mus musculus [4] = organism: Mus musculus; assay: Distribution of compound in lungs tissue of mice after 24 hr injection time was determined; type: ADME, organism-based, Lung; how it was run: as §1
Mus musculus [5] = organism: Mus musculus; assay: Distribution of compound in lungs tissue of mice after 5 hr injection time was determined; type: ADME, organism-based, Lung; how it was run: as §1
Mus musculus [6] = organism: Mus musculus; assay: Distribution of compound in skull tissue of mice after 0.5 hr injection time was determined; type: ADME, organism-based; how it was run: as §1
Mus musculus [7] = organism: Mus musculus; assay: Distribution of compound in skull tissue of mice after 2 hr injection time was determined; type: ADME, organism-based; how it was run: as §1
Mus musculus [8] = organism: Mus musculus; assay: Distribution of compound in skull tissue of mice after 24 hr injection time was determined; type: ADME, organism-based; how it was run: as §1
Mus musculus [9] = organism: Mus musculus; assay: Distribution of compound in skull tissue of mice after 5 h injection time was determined; type: ADME, organism-based; how it was run: as §1
Mus musculus [10] = organism: Mus musculus; assay: Distribution of compound in spleen tissue of mice after 0.5 hr injection time was determined; type: ADME, organism-based; how it was run: as §1
Mus musculus [11] = organism: Mus musculus; assay: Distribution of compound in kidneys tissue of mice after 0.5 hr injection time was determined; type: ADME, organism-based, Kidney; how it was run: as §1
Mus musculus [12] = organism: Mus musculus; assay: Distribution of compound in kidneys tissue of mice after 2 hr injection time was determined; type: ADME, organism-based, Kidney; how it was run: as §1
Mus musculus [13] = organism: Mus musculus; assay: Distribution of compound in kidneys tissue of mice after 24 hr injection time was determined; type: ADME, organism-based, Kidney; how it was run: as §1
Mus musculus [14] = organism: Mus musculus; assay: Distribution of compound in kidneys tissue of mice after 5 hr injection time was determined; type: ADME, organism-based, Kidney; how it was run: as §1
Mus musculus [15] = organism: Mus musculus; assay: Distribution of compound in liver tissue of mice after 0.5 hr injection time was determined; type: ADME, organism-based; how it was run: as §1
Mus musculus [16] = organism: Mus musculus; assay: Distribution of compound in liver tissue of mice after 24 hr injection time was determined; type: ADME, organism-based; how it was run: as §1
Mus musculus [17] = organism: Mus musculus; assay: Distribution of compound in heart tissue of mice after 2 hr injection time was determined; type: ADME, organism-based; how it was run: as §1
Mus musculus [18] = organism: Mus musculus; assay: Distribution of compound in heart tissue of mice after 24 hr injection time was determined; type: ADME, organism-based; how it was run: as §1
Mus musculus [19] = organism: Mus musculus; assay: Distribution of compound in heart tissue of mice after 5 hr injection time was determined; type: ADME, organism-based; how it was run: as §1
Mus musculus [20] = organism: Mus musculus; assay: Distribution of compound in intestine tissue of mice after 0.5 hr injection time was determined; type: ADME, organism-based; how it was run: as §1
Mus musculus [21] = organism: Mus musculus; assay: Distribution of compound in intestine tissue of mice after 2 hr injection time was determined; type: ADME, organism-based; how it was run: as §1
Mus musculus [22] = organism: Mus musculus; assay: Distribution of compound in intestine tissue of mice after 24 hr injection time was determined; type: ADME, organism-based; how it was run: as §1
Mus musculus [23] = organism: Mus musculus; assay: Distribution of compound in intestine tissue of mice after 5 hr injection time was determined; type: ADME, organism-based; how it was run: as §1
Mus musculus [24] = organism: Mus musculus; assay: Distribution of compound in spleen tissue of mice after 2 hr injection time was determined; type: ADME, organism-based; how it was run: as §1
Mus musculus [25] = organism: Mus musculus; assay: Distribution of compound in spleen tissue of mice after 24 hr injection time was determined; type: ADME, organism-based; how it was run: as §1
Mus musculus [26] = organism: Mus musculus; assay: Distribution of compound in spleen tissue of mice after 5 h injection time was determined; type: ADME, organism-based; how it was run: as §1
Mus musculus [27] = organism: Mus musculus; assay: Distribution of compound in stomach tissue of mice after 0.5 hr injection time was determined; type: ADME, organism-based; how it was run: as §1
Mus musculus [28] = organism: Mus musculus; assay: Distribution of compound in stomach tissue of mice after 2 hr injection time was determined; type: ADME, organism-based; how it was run: as §1
Mus musculus [29] = organism: Mus musculus; assay: Distribution of compound in stomach tissue of mice after 24 hr injection time was determined; type: ADME, organism-based; how it was run: as §1
Mus musculus [30] = organism: Mus musculus; assay: Distribution of compound in stomach tissue of mice after 5 hr injection time was determined; type: ADME, organism-based; how it was run: as §1
Mus musculus [31] = organism: Mus musculus; assay: Distribution of compound in thyroid tissue of mice after 0.5 hr injection time was determined; type: ADME, organism-based, Thyroid gland
How it was run: (§2)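 Healthy athymic nude balb/c nu/nu mice (20–25 g) received 50–400 KBq radioiodinated bisphosphonate in 100 μL phosphate buffer, pH 6–7, by tail-vein injection. Three animals were sacrificed per time point. Thyroid-containing tissue was excised, weighed and gamma-counted. Values are % of injected dose, mean ± 1 SD of three mice.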

Mus musculus [32] = organism: Mus musculus; assay: Distribution of compound in thyroid tissue of mice after 2 hr injection time was determined; type: ADME, organism-based, Thyroid gland; how it was run: as §2
Mus musculus [33] = organism: Mus musculus; assay: Distribution of compound in thyroid tissue of mice after 24 h injection time was determined; type: ADME, organism-based, Thyroid gland; how it was run: as §2
Mus musculus [34] = organism: Mus musculus; assay: Distribution of compound in thyroid tissue of mice after 5 h injection time was determined; type: ADME, organism-based, Thyroid gland; how it was run: as §2
Mus musculus [35] = organism: Mus musculus; assay: Distribution of compound in blood tissue of mice after 0.5 hr injection time was determined; type: ADME, organism-based; how it was run: as §1
Mus musculus [36] = organism: Mus musculus; assay: Distribution of compound in blood tissue of mice after 2 hr injection time was determined; type: ADME, organism-based; how it was run: as §1
Mus musculus [37] = organism: Mus musculus; assay: Distribution of compound in blood tissue of mice after 24 hr injection time was determined; type: ADME, organism-based; how it was run: as §1
Mus musculus [38] = organism: Mus musculus; assay: Distribution of compound in blood tissue of mice after 5 h injection time was determined; type: ADME, organism-based; how it was run: as §1
Mus musculus [39] = organism: Mus musculus; assay: Distribution of compound in femur tissue of mice after 0.5 hr injection time was determined; type: ADME, organism-based; how it was run: as §1
Mus musculus [40] = organism: Mus musculus; assay: Distribution of compound in femur tissue of mice after 2 hr injection time was determined; type: ADME, organism-based; how it was run: as §1
Mus musculus [41] = organism: Mus musculus; assay: Distribution of compound in femur tissue of mice after 24 hr injection time was determined; type: ADME, organism-based; how it was run: as §1
Mus musculus [42] = organism: Mus musculus; assay: Distribution of compound in femur tissue of mice after 5 hr injection time was determined; type: ADME, organism-based; how it was run: as §1
Mus musculus [43] = organism: Mus musculus; assay: Distribution of compound in heart tissue of mice after 0.5 hr injection time was determined; type: ADME, organism-based; how it was run: as §1
Mus musculus [44] = organism: Mus musculus; assay: Distribution of compound in liver tissue of mice after 2 h injection time was determined; type: ADME, organism-based; how it was run: as §1

Injected (Mus musculus [1]): 0.94%
Injected (Mus musculus [2]): 1%
Injected (Mus musculus [3]): 0.35%
Injected (Mus musculus [4]): 0.06%
Injected (Mus musculus [5]): 0.1%
Injected (Mus musculus [6]): 10.28%
Injected (Mus musculus [7]): 7.64%
Injected (Mus musculus [8]): 7.13%
Injected (Mus musculus [9]): 6.16%
Injected (Mus musculus [10]): 0.35%
Injected (Mus musculus [11]): 8.23%
Injected (Mus musculus [12]): 3.68%
Injected (Mus musculus [13]): 1.06%
Injected (Mus musculus [14]): 2.26%
Injected (Mus musculus [15]): 2.98%
Injected (Mus musculus [16]): 0.23%
Injected (Mus musculus [17]): 0.26%
Injected (Mus musculus [18]): 0.04%
Injected (Mus musculus [19]): 0.07%
Injected (Mus musculus [20]): 0.37%
Injected (Mus musculus [21]): 0.28%
Injected (Mus musculus [22]): 0.28%
Injected (Mus musculus [23]): 0.24%
Injected (Mus musculus [24]): 0.26%
Injected (Mus musculus [25]): 0.1%
Injected (Mus musculus [26]): 0.12%
Injected (Mus musculus [27]): 1.14%
Injected (Mus musculus [28]): 1.12%
Injected (Mus musculus [29]): 0.05%
Injected (Mus musculus [30]): 0.23%
Injected (Mus musculus [31]): 0.21%
Injected (Mus musculus [32]): 0.14%
Injected (Mus musculus [33]): 0.02%
Injected (Mus musculus [34]): 0.06%
Injected (Mus musculus [35]): 2.22%
Injected (Mus musculus [36]): 0.31%
Injected (Mus musculus [37]): 0.03%
Injected (Mus musculus [38]): 0.11%
Injected (Mus musculus [39]): 18.8%
Injected (Mus musculus [40]): 21.16%
Injected (Mus musculus [41]): 15.25%
Injected (Mus musculus [42]): 10%
Injected (Mus musculus [43]): 0.9%
Injected (Mus musculus [44]): 2.14%
SMILES: O=P(O)(O)C(Cc1cccc(I)c1)P(=O)(O)O

Injected (Mus musculus [4]): 0.67%
Injected (Mus musculus [8]): 0.91%
Injected (Mus musculus [13]): 0.4%
Injected (Mus musculus [16]): 5.57%
Injected (Mus musculus [18]): 0.19%
Injected (Mus musculus [22]): 0.1%
Injected (Mus musculus [25]): 2.49%
Injected (Mus musculus [29]): 0.07%
Injected (Mus musculus [33]): 0.02%
Injected (Mus musculus [37]): 0.18%
Injected (Mus musculus [41]): 1.39%
SMILES: O=P(O)(O)C(NCCc1cccc(I)c1)P(=O)(O)O
